# Active and inactive are the calls of the source. The rule behind the calls is not given here.
# Tests used:
# [1] = target: Tyrosine-protein phosphatase non-receptor type 1 (Homo sapiens) (UniProt P18031); test: Inhibition of PTP1B (unknown origin) expressed in Escherichia coli using pNPP as substrate at 200 uM after 5 mins by spectrophotometry
# How it was run: (§1)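 Single-point screen: the test compound is present at 200 μM in the assay (a compound concentration, not a substrate level). The read-out is phosphatase-catalysed hydrolysis of para-nitrophenyl phosphate.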
# [2] = target: Tyrosine-protein phosphatase non-receptor type 2 (Homo sapiens) (UniProt P17706); test: Inhibition of TC-PTP (unknown origin) using pNPP as substrate at 200 uM after 5 mins by spectrophotometry; how it was run: as §1
# [3] = target: Tyrosine-protein phosphatase non-receptor type 22 (Homo sapiens) (UniProt Q9Y2R2); test: Inhibition of LYP (unknown origin) expressed in Escherichia coli using pNPP as substrate at 200 uM after 5 mins by spectrophotometry; how it was run: as §1
# [4] = target: Tyrosine-protein phosphatase non-receptor type 7 (Homo sapiens) (UniProt P35236); test: Inhibition of HePTP (unknown origin) expressed in Escherichia coli using pNPP as substrate at 200 uM after 5 mins by spectrophotometry; how it was run: as §1
# [5] = target: Tyrosine-protein phosphatase non-receptor type 11 (Homo sapiens) (UniProt Q06124); test: Inhibition of SHP2 (unknown origin) expressed in Escherichia coli using pNPP as substrate at 200 uM after 5 mins by spectrophotometry; how it was run: as §1
# Tyrosine-protein phosphatase non-receptor type 11 (Homo sapiens), sequence (Q06124 whole entry): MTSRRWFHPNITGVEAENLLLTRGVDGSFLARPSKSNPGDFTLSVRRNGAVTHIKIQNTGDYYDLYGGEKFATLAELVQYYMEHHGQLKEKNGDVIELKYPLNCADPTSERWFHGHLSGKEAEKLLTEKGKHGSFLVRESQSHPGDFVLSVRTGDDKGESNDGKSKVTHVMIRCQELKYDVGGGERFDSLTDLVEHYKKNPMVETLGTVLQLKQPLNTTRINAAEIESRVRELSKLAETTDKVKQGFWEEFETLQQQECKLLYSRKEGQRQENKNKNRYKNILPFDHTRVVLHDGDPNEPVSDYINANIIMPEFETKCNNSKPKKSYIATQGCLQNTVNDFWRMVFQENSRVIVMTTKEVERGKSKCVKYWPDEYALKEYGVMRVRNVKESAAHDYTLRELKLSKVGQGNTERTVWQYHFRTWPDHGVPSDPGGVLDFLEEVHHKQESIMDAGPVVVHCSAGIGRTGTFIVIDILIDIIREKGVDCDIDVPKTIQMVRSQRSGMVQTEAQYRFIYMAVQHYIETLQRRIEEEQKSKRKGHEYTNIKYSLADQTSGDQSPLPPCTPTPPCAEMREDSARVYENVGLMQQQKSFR
# [6] = target: Tyrosine-protein phosphatase non-receptor type 3 (Homo sapiens) (UniProt P26045); test: Inhibition of PTPH1 (unknown origin) using pNPP as substrate at 200 uM after 5 mins by spectrophotometry; how it was run: as §1
# [7] = target: Tyrosine-protein phosphatase non-receptor type 9 (Homo sapiens) (UniProt P43378); test: Inhibition of Meg2 (unknown origin) using pNPP as substrate at 200 uM after 5 mins by spectrophotometry; how it was run: as §1
# Tyrosine-protein phosphatase non-receptor type 9 (Homo sapiens), sequence (P43378 whole entry): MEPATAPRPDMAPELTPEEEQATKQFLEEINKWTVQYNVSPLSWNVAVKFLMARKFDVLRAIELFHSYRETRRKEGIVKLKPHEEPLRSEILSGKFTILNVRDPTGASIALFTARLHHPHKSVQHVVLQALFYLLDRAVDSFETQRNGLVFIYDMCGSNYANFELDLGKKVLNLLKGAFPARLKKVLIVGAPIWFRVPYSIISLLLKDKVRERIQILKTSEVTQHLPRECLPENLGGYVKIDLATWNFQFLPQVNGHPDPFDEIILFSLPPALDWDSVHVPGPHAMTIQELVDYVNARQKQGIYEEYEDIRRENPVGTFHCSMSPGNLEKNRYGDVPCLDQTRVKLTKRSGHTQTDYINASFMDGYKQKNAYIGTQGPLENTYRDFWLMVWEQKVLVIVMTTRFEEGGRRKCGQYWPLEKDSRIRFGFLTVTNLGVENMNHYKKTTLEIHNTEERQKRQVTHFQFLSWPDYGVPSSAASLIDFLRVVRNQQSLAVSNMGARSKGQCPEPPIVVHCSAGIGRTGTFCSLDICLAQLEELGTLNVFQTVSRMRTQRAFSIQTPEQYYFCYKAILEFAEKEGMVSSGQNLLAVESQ
# [8] = target: Receptor-type tyrosine-protein phosphatase F (Homo sapiens) (UniProt P10586); test: Inhibition of LAR (unknown origin) using pNPP as substrate at 200 uM after 5 mins by spectrophotometry; how it was run: as §1
# Receptor-type tyrosine-protein phosphatase F (Homo sapiens), sequence (P10586 whole entry): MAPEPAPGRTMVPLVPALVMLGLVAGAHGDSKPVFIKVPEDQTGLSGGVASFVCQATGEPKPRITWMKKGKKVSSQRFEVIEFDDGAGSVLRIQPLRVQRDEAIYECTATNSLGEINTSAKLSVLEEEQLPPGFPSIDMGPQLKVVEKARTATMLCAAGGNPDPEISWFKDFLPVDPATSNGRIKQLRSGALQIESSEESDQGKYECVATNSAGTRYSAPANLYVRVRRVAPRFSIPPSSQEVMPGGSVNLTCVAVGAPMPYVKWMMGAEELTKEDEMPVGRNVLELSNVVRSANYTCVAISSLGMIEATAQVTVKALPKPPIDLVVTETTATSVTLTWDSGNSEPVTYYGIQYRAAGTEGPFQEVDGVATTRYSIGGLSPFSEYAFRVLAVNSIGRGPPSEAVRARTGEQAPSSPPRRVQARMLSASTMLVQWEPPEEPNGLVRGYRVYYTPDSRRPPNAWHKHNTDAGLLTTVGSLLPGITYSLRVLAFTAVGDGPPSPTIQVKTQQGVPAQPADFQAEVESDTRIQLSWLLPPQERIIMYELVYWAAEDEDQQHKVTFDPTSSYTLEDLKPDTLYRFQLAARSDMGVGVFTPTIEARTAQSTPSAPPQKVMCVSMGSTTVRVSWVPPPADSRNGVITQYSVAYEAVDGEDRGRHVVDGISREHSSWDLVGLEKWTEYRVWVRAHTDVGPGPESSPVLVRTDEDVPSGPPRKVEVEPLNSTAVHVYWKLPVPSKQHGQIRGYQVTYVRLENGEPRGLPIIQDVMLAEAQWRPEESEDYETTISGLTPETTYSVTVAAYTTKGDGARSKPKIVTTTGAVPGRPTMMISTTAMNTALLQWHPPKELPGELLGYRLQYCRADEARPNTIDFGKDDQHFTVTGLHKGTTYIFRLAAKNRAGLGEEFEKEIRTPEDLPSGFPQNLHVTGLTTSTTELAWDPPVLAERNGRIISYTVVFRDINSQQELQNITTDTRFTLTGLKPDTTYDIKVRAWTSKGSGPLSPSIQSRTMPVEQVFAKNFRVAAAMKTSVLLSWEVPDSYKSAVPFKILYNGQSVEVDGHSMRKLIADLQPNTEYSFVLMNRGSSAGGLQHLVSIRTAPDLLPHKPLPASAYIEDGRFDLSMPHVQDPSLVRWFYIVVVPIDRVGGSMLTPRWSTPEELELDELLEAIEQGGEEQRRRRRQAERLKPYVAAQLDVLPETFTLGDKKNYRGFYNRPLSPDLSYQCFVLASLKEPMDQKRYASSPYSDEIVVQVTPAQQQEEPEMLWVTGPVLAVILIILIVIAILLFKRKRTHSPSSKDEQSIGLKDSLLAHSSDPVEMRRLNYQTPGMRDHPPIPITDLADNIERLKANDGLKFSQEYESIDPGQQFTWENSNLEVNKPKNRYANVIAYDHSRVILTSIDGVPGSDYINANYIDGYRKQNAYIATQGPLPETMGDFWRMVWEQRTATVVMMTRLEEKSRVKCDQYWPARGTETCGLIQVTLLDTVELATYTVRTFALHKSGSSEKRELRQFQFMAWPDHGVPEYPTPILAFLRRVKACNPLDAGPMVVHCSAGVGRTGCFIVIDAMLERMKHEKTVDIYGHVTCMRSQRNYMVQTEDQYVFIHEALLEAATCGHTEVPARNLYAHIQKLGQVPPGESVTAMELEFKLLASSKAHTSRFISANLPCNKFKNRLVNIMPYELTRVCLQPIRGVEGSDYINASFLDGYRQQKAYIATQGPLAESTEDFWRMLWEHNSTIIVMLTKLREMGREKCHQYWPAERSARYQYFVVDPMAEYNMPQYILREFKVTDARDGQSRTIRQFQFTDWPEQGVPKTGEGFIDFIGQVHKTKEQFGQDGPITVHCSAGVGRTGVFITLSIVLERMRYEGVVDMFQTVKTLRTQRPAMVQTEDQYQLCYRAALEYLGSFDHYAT
# [9] = target: Receptor-type tyrosine-protein phosphatase alpha (Homo sapiens) (UniProt P18433); test: Inhibition of PTPalpha (unknown origin) using pNPP as substrate at 200 uM after 5 mins by spectrophotometry; how it was run: as §1
# [10] = target: Receptor-type tyrosine-protein phosphatase beta (Homo sapiens) (UniProt P23467); test: Inhibition of PTPbeta (unknown origin) using pNPP as substrate at 200 uM after 5 mins by spectrophotometry; how it was run: as §1
# Receptor-type tyrosine-protein phosphatase beta (Homo sapiens), sequence (P23467 23-1997 limits assumed): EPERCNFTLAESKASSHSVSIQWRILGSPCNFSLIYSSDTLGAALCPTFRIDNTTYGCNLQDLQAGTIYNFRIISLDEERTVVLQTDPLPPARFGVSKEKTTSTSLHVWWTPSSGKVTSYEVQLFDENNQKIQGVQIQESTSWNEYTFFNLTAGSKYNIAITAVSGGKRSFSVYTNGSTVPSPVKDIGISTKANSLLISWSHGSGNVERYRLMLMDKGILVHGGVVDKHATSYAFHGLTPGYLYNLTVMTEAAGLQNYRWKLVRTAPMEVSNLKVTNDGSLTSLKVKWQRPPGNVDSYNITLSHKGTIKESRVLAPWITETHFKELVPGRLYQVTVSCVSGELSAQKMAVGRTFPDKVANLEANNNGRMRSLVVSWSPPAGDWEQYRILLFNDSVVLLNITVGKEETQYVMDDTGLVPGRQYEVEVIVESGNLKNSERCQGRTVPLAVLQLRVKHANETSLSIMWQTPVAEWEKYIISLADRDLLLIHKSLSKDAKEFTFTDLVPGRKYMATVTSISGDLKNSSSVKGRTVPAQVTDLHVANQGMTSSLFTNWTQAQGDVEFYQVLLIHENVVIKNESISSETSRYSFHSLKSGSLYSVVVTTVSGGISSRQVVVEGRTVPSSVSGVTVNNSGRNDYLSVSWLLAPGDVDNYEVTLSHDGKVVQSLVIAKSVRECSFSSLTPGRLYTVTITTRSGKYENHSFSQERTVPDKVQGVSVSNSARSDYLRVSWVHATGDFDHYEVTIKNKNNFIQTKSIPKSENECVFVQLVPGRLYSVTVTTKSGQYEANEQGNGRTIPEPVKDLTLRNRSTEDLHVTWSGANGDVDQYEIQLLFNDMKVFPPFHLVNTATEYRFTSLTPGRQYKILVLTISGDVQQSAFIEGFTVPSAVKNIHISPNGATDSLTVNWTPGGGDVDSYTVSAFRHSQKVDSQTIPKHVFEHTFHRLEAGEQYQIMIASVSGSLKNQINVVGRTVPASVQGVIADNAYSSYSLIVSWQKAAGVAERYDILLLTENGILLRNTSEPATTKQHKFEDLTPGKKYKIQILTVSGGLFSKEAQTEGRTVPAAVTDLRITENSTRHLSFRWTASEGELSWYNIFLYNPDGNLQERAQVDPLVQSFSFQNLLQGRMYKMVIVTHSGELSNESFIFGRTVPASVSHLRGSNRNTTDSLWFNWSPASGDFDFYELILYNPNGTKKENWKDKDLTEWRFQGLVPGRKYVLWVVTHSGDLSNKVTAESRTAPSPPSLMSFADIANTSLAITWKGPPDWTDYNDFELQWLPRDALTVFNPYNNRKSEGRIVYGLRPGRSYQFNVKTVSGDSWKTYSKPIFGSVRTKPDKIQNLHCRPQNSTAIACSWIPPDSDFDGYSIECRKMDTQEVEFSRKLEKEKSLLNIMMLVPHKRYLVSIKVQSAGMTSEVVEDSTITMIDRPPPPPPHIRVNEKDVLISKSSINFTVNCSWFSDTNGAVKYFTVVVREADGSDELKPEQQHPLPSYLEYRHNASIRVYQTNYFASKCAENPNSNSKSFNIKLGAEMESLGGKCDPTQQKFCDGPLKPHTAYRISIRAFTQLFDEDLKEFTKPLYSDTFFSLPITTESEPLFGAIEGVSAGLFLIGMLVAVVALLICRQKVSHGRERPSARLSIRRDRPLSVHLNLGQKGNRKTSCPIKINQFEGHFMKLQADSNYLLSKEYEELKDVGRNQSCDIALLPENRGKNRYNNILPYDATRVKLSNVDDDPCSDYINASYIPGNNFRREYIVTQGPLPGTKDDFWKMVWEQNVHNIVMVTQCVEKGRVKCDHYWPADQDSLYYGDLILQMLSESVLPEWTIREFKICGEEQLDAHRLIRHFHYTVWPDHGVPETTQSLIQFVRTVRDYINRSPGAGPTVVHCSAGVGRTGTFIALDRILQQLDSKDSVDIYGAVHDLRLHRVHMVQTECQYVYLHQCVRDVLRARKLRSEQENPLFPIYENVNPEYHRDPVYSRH
# [11] = target: Receptor-type tyrosine-protein phosphatase gamma (Homo sapiens) (UniProt P23470); test: Inhibition of PTPgamma (unknown origin) using pNPP as substrate at 200 uM after 5 mins by spectrophotometry; how it was run: as §1
# [12] = target: Receptor-type tyrosine-protein phosphatase mu (Homo sapiens) (UniProt P28827); test: Inhibition of PTPmu (unknown origin) using pNPP as substrate at 200 uM after 5 mins by spectrophotometry; how it was run: as §1
# [13] = target: Dual specificity protein phosphatase 3 (Homo sapiens) (UniProt P51452); test: Inhibition of VHR (unknown origin) using pNPP as substrate at 200 uM after 5 mins by spectrophotometry; how it was run: as §1
# [14] = target: Dual specificity protein phosphatase 22 (Homo sapiens) (UniProt Q9NRW4); test: Inhibition of VHX (unknown origin) expressed in Escherichia coli using pNPP as substrate at 200 uM after 5 mins by spectrophotometry; how it was run: as §1
# [15] = target: Dual specificity protein phosphatase CDC14A (Homo sapiens) (UniProt Q9UNH5); test: Inhibition of CDC14A (unknown origin) using pNPP as substrate at 200 uM after 5 mins by spectrophotometry; how it was run: as §1
# [16] = target: Low molecular weight phosphotyrosine protein phosphatase (Homo sapiens) (UniProt P24666); test: Inhibition of LMWPTP (unknown origin) using pNPP as substrate at 200 uM after 5 mins by spectrophotometry; how it was run: as §1
# [17] = target: Serine/threonine-protein phosphatase 5 (Homo sapiens) (UniProt P53041); test: Inhibition of PP5 (unknown origin) using pNPP as substrate at 200 uM after 5 mins by spectrophotometry; how it was run: as §1
# RAW264.7 [18] = test: Inhibition of Mycobacterium tuberculosis PTPB transfected in mouse RAW264.7 cells assessed as increase in ERK1/2 phosphorylation pre-treated for 1 hrs followed by stimulation with IFNgamma for 1 hr by Western blotting method; type: cell-based
# RAW264.7 [19] = test: Inhibition of Mycobacterium tuberculosis PTPB transfected in mouse RAW264.7 cells decrease in Akt phosphorylation pre-treated for 1 hrs followed by stimulation with IFNgamma for 1 hr by Western blotting method; type: cell-based
# [20] = target: MAP kinase p38 (Mus musculus) (UniProt P47811+O08911+Q9WUI1+Q9Z1B7); test: Effect on p38 phosphorylation in mouse RAW264.7 cells transfected with empty vector at 10 to 40 nM pre-treated for 1 hrs followed by stimulation with IFNgamma for 1 hr by Western blotting method; type: cell-based
# [21] = target: RAC-alpha serine/threonine-protein kinase (Mus musculus) (UniProt P31750); test: Effect on Akt phosphorylation in mouse RAW264.7 cells transfected with empty vector at 10 to 40 nM pre-treated for 1 hrs followed by stimulation with IFNgamma for 1 hr by Western blotting method; type: cell-based
# [22] = Selectivity ratio of IC50 for TC-PTP (unknown origin) to IC50 for Mycobacterium tuberculosis PTPB
# How it was run: (§2)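 Each phosphatase in the 25-enzyme panel was tested for inhibition at 200 μM compound. The mPTPB IC50 was determined against mPTPB-catalysed hydrolysis of para-nitrophenyl phosphate. The ratio is the panel-enzyme IC50 divided by the mPTPB IC50.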
# [23] = Selectivity ratio of IC50 for HePTP (unknown origin) to IC50 for Mycobacterium tuberculosis PTPB
# [24] = Selectivity ratio of IC50 for SHP1 (unknown origin) to IC50 for Mycobacterium tuberculosis PTPB; how it was run: as §2
# [25] = Selectivity ratio of IC50 for SHP2 (unknown origin) to IC50 for Mycobacterium tuberculosis PTPB; how it was run: as §2
# [26] = Selectivity ratio of IC50 for Meg2 (unknown origin) to IC50 for Mycobacterium tuberculosis PTPB
# [27] = Selectivity ratio of IC50 for LAR (unknown origin) to IC50 for Mycobacterium tuberculosis PTPB
# [28] = Selectivity ratio of IC50 for PTPbeta (unknown origin) to IC50 for Mycobacterium tuberculosis PTPB; how it was run: as §2
# [29] = Selectivity ratio of IC50 for PTPgamma (unknown origin) to IC50 for Mycobacterium tuberculosis PTPB; how it was run: as §2
# [30] = Selectivity ratio of IC50 for PTPmu (unknown origin) to IC50 for Mycobacterium tuberculosis PTPB; how it was run: as §2
# [31] = Selectivity ratio of IC50 for PTPepsilon (unknown origin) to IC50 for Mycobacterium tuberculosis PTPB; how it was run: as §2
# [32] = Selectivity ratio of IC50 for PTPsigma (unknown origin) to IC50 for Mycobacterium tuberculosis PTPB; how it was run: as §2
# [33] = Selectivity ratio of IC50 for LMWPTP (unknown origin) to IC50 for Mycobacterium tuberculosis PTPB
# [34] = Selectivity ratio of IC50 for PP5 (unknown origin) to IC50 for Mycobacterium tuberculosis PTPB
smiles,measurement,setting,value
O=C(C(c1ccccc1)S(=O)(=O)O)N1CCCC2CCCCC21 (racemic),inhibition,[1],inactive
same,inhibition,[2],inactive
same,inhibition,[3],inactive
same,inhibition,[4],inactive
same,inhibition,[5],inactive
same,inhibition,[6],inactive
same,inhibition,[7],inactive
same,inhibition,[8],inactive
same,inhibition,[9],inactive
same,inhibition,[10],inactive
same,inhibition,[11],inactive
same,inhibition,[12],inactive
same,inhibition,[13],inactive
same,inhibition,[14],inactive
same,inhibition,[15],inactive
same,inhibition,[16],inactive
same,inhibition,[17],inactive
same,inhibition,RAW264.7 [18],Dose-dependent effect
same,inhibition,RAW264.7 [19],Dose-dependent effect
same,Activity,[20],inactive
same,Activity,[21],inactive
same,Ratio IC50,[22],> 10000
same,Ratio IC50,[23],> 10000
same,Ratio IC50,[24],> 10000
same,Ratio IC50,[25],> 10000
same,Ratio IC50,[26],> 10000
same,Ratio IC50,[27],> 10000
same,Ratio IC50,[28],> 10000
same,Ratio IC50,[29],> 10000
same,Ratio IC50,[30],> 10000
same,Ratio IC50,[31],> 10000
same,Ratio IC50,[32],> 10000
same,Ratio IC50,[33],> 10000
same,Ratio IC50,[34],> 10000
